Experiment [1] in a line: Effect on ornithine decarboxylase (ODC) tested at 1 uM at 4 hour in L1210 cells. In kind it is functional, Mus musculus. Summed up:
(§1)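 L1210 cells were exposed to 1 μM analogue, for 4 h (ODC) or 6 h (AdoMetDC). Activity was measured as 14CO2 released from [14C]carboxyl-labelled L-ornithine (ODC) or S-adenosyl-L-methionine (AdoMetDC) and given as percent of untreated control. Each run included DEHSPM-treated positive controls. Values are the mean of at least three experiments.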

Experiment [2] concerns L1210. The experiment in a line: Percentage of putrescine after 48 hr exposure to the compound (125 uM ) in L1210 cells. In kind it is functional, Mus musculus. The method, boiled down: (§2)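 Log-phase L1210 cells were treated for 48 h with analogue at two concentrations. Cells were washed twice in cold RPMI-1640 and extracted with 0.6 N HClO4. Putrescine, spermidine and spermine were quantified by HPLC of dansyl derivatives and given as percent of untreated controls. Runs were in triplicate with untreated controls.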

In experiment [3] the test system is L1210. The experiment in a line: Percentage of spermidine after 48 hr of exposure to the compound (125 uM ) in L1210 cells. Format: functional, Mus musculus. The method, boiled down:
as §2

The test system of experiment [4] is L1210. Put plainly: Percentage of spermidine after 48 hr of exposure to the compound (25(10)uM ) in L1210 cells. In kind it is functional, Mus musculus. Summed up: as §2
Experiment [5] has as its system L1210. Put plainly: Intracellular levels in L1210 cells following 500 uM exposure. In kind it is functional, Mus musculus. The method, boiled down:
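L1210 cells were grown 48 h in medium containing 500 μM analogue. Cellular contents were analysed by HPLC of dansyl derivatives and given as pmol/10^6 cells, as parent drug and metabolites with the % of total drug in the cell.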

The test system of experiment [6] is L1210. Put plainly: Percentage of spermine after 48 hr exposure to the compound (125 uM ) in L1210 cells. In kind it is functional, Mus musculus. Summed up:
as §2

The subject of experiment [7] is L1210. The experiment in a line: Percentage of putrescine after 48 hr exposure to the compound (25(10)uM ) in L1210 cells. Format: functional, Mus musculus. Summed up:
as §2

For experiment [8], the system named is L1210. The experiment in a line: Growth inhibitory activity against L1210 cells (48h). In kind it is functional, cell-based. Particulars: Mus musculus, L1210, 48 h. Summed up: (§3)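 Murine L1210 leukemia cells were kept in log growth in RPMI-1640 with 10% fetal calf serum or NuSerum, HEPES-MOPS buffer and 1 mM aminoguanidine. IC50 is the concentration giving 50% of untreated control growth, as the mean of at least two experiments.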

Experiment [9] concerns L1210. Put plainly: Growth inhibitory activity against L1210 cells (96h). In kind it is functional, cell-based. Particulars: Mus musculus, L1210, 96 h. Summed up:
as §3

In experiment [10] the target is Spermidine/spermine N(1)-acetyltransferase (SAT) (Mus musculus) (UniProt Q6P8J2+P48026). The experiment in a line: Effect on Spermidine/Spermine-Acetyltransferase (SSAT ) at 10 uM at 48 hour in L1210 cells. Format: functional, cell-based. Summed up: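 L1210 cells were exposed to 10 μM triamine for 48 h. SSAT activity was taken as [14C]N1-acetylspermidine formed from spermidine and [14C]acetyl-CoA, given as percent of untreated control. DENSPM-treated cells served as positive control. Values are the mean of at least three experiments.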
Spermidine/spermine N(1)-acetyltransferase (SAT) (Mus musculus), sequence (P48026 whole entry, looked up): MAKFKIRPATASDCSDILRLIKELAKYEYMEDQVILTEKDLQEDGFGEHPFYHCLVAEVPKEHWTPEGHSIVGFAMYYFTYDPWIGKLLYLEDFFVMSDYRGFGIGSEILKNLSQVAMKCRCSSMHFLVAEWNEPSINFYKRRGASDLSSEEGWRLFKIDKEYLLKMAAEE
Spermidine/spermine N(1)-acetyltransferase (SAT) (Mus musculus), sequence (Q6P8J2 whole entry, looked up): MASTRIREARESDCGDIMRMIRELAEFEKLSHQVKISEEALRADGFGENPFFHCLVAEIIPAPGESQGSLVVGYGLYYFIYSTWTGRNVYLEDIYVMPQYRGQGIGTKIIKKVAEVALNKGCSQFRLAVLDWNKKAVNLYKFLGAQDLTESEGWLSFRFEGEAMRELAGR

A short description of experiment [11]: Binding affinity values for polyamine transporter was determined.
The target in experiment [12] is T1, S-adenosylmethionine decarboxylase proenzyme 1 (Mus musculus) (UniProt P0DMN7).
T1 sequence (whole entry): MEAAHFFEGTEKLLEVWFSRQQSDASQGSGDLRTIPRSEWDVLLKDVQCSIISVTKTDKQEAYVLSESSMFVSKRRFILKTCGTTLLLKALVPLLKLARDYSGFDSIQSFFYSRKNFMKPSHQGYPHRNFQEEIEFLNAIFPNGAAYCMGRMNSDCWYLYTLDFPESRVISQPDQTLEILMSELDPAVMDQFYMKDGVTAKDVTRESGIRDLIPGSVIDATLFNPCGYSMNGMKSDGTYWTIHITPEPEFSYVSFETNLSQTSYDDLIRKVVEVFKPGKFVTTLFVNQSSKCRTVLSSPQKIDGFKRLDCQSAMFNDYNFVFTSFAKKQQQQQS
Put plainly: Effect on S-Adenosyl-methionine decarboxylase (AdoMetDC) tested at 1 uM at 6 hour in L1210 cells. In kind it is functional, cell-based. Summed up: as §1

The subject of experiment [13] is L1210. The experiment in a line: Percentage of spermine (after 48 hr exposure to 500 uM) in L1210 cells. Format: functional, Mus musculus. The method, boiled down:
as §2

Experiment [14] relates to L1210. Put plainly: Percentage of putrescine (after 48 hr exposure to 100 uM) in L1210 cells. Format: functional, Mus musculus. The method, boiled down: as §2
Experiment [15] deals with L1210. Put plainly: Percentage of putrescine after 48 hr exposure to the compound (500 uM ) in L1210 cells. Format: functional, Mus musculus. Summed up: as §2
Experiment [16] relates to L1210. Put plainly: Percentage of spermine (after 48 hr exposure to 100 uM) in L1210 cells. Format: functional, Mus musculus. Summed up: as §2
The test system of experiment [17] is L1210. Put plainly: Percentage of spermidine (after 48 hr exposure to 100 uM) in L1210 cells.
The test system of experiment [18] is L1210. The experiment in a line: Percentage of spermidine (after 48 hr exposure to 500 uM) in L1210 cells.
The subject of experiment [19] is L1210. The experiment in a line: Percentage of spermine after 48 hr exposure to the compound (75(0.75)uM ) in L1210 cells. In kind it is functional, Mus musculus. The method, boiled down: (§4)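 Log-phase murine L1210 leukemia cells (RPMI-1640, 10% fetal calf serum or NuSerum, HEPES-MOPS buffer, 1 mM aminoguanidine) exposed 48 h to analogue at two concentrations. Cells washed twice in cold RPMI-1640 and extracted with 0.6 N HClO4. Spermine in extracts quantified by HPLC of DANSYL derivatives and expressed as percent of untreated controls. Triplicate flasks per condition.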

For experiment [20], the system named is L1210. The experiment in a line: Percentage of putrescine after 48 hr exposure to the compound (15(0.15)uM ) in L1210 cells. Format: functional, Mus musculus. The method, boiled down:
as §2

The test system of experiment [21] is L1210. Put plainly: Percentage of spermidine after 48 hr of exposure to the compound (15(0.15)uM ) in L1210 cells. In kind it is functional, Mus musculus. Summed up:
as §2

Experiment [22] has as its system L1210. The experiment in a line: Percentage of spermidine after 48 hr of exposure to the compound (75(0.75)uM ) in L1210 cells. In kind it is functional, Mus musculus. The method, boiled down:
as §2

The subject of experiment [23] is L1210. The experiment in a line: Percentage of putrescine after 48 hr exposure to the compound (75(0.75)uM ) in L1210 cells. Format: functional, Mus musculus. Summed up: as §2
Experiment [24] relates to L1210. Put plainly: Percentage of spermine after 48 hr exposure to the compound (15(0.15)uM ) in L1210 cells. Format: functional, Mus musculus. Summed up: as §2
Experiment [25] relates to L1210. Put plainly: Percentage of spermine after 48 hr exposure to the compound (500(15)uM ) in L1210 cells. Format: functional, Mus musculus. The method, boiled down:
as §4

Experiment [26] relates to L1210. Put plainly: Percentage of putrescine after 48 hr exposure to the compound (100(3)uM ) in L1210 cells. Format: functional, Mus musculus. The method, boiled down: as §2
Experiment [27] concerns L1210. The experiment in a line: Percentage of spermidine after 48 hr of exposure to the compound (100(3)uM ) in L1210 cells. In kind it is functional, Mus musculus. Summed up: as §2
The test system of experiment [28] is L1210. Put plainly: Percentage of spermidine after 48 hr of exposure to the compound (500(15)uM ) in L1210 cells. Format: functional, Mus musculus. Summed up: as §2
The test system of experiment [29] is L1210. The experiment in a line: Percentage of putrescine after 48 hr exposure to the compound (500(15)uM ) in L1210 cells. Format: functional, Mus musculus. Summed up: as §2

SMILES strings stand for the structures. Some results are limits rather than exact numbers.

The values that follow come from ChEMBL document CHEMBL1130028, “A comparison of structure-activity relationships between spermidine and spermine analogue antineoplastics” (J Med Chem, 1997).

Broadly, the IC50 is the concentration that inhibits the measured activity by half. Low values mean inhibition by little substance, high ones a need for much substance. The Ki is a dissociation constant, usually derived from enzyme kinetics or from competition with a known ligand. A higher Ki goes with a looser hold on the target.

The compound `CCNCCCCNCCCCNCC` gave an ODC in experiment [1] of 47%. Moreover, the Polyamine in experiment [2] is 0%; in [3], 3%; in experiment [4], 6%; in experiment [6], 97%; in experiment [7], 0%. In addition, in [5], the “Picoequivalents of amine/10e6 cells” value amounted to 16920. In addition, the IC50 in [8] was 22 µM; in [9], 0.35 µM. In [10], this compound gave an SSAT of 640%. Affinity in experiment [11] was put at a Ki of 19 µM. In [12], this compound came in with an AdoMetDC of 90%.

With `CCCNCCCNCCCCN`, the Polyamine in [13] turned out to be 72%; in experiment [14], 0%; in [15], 0%; in experiment [16], 90%. The compound also gave an ODC in experiment [1] of 18%. Besides, the “Picoequivalents of amine/10e6 cells” value in experiment [5] is given as 18250. Also, the figures for the IC50 in [8] and in experiment [9] were over 100 µM and 28 µM, respectively. Also, the SSAT in [10] came to 1200%. Moreover, the inhibition constant (Ki) in experiment [11] was found to be 3 µM. In experiment [12], the AdoMetDC is 56%. The Spermidine % in experiment [17] is on record as 25%; in [18], 15%.

For `CCCNCCCCNCCCCN`, the Polyamine was 66% in experiment [13], 0% in [14], 0% in experiment [15] and 82% in [16]. The ODC in [1] is 20%. Moreover, in experiment [5], the “Picoequivalents of amine/10e6 cells” value turned out to be 20550. Moreover, the IC50 stood at 100 µM in [8] and 0.6 µM in experiment [9]. For the same compound, the SSAT in experiment [10] was found to be 570%. For the same compound, the Ki in experiment [11] is 5 µM. Moreover, the AdoMetDC in experiment [12] came to 59%. The Spermidine % in experiment [17] was determined as 2%; in experiment [18], 0%.

For the compound `CCNCCCCCNCCCCCNCC`, the Polyamine was determined as 73% in [19]; 0% in [20]; 55% in experiment [21]; 23% in experiment [22]; 0% in experiment [23]; 97% in experiment [24]. In experiment [1], the ODC is reported as 100%. In addition, the “Picoequivalents of amine/10e6 cells” value in experiment [5] was found to be 9010. Further, the IC50 is 11 µM in experiment [8] and 0.7 µM in [9]. For the same compound, the SSAT in [10] turned out to be 90%. In addition, the Ki in experiment [11] was determined as 170 µM. For the same compound, in experiment [12], the AdoMetDC is 109%.

With `CCCNCCCCNCCCNCCC`, the Polyamine in experiment [25] was 99%; in experiment [26] it was 6%; in experiment [27], 35%; in experiment [28], 12%; in experiment [29] it was 0%. Also, the ODC in [1] came out at 75%. The “Picoequivalents of amine/10e6 cells” value in [5] was 15330. The results for the IC50 in experiment [8] and in [9] were over 100 µM and 33 µM, respectively. The same compound gave an SSAT in [10] of 1030%. In experiment [11], the Ki was 26 µM. The compound further registered an AdoMetDC in experiment [12] of 107%.
